Source: ChEMBL document CHEMBL4049390, “Combination of amino acid/dipeptide with ligustrazine-betulinic acid as antitumor agents” (Eur J Med Chem, 2017)

Columns and labels:
[1] = system: A549; assay: Antiproliferative activity against human A549 cells after 72 hrs by MTT assay; assay type: functional, cell-based; settings: A549, 72 h
Procedure, shortened: (§1)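 MTT assay. Log-phase cells were seeded at 3×10^3 cells/well and left overnight, then exposed to serial dilutions of compound (DMSO solutions) for 72 h in RPMI 1640 with 10% heat-inactivated FBS at 37 °C, 5% CO2. MTT (5 mg/mL, 20 µL) was added for 4 h at 37 °C and the formazan dissolved in DMSO. A490 was read. % inhibition = (1 − sample OD/control OD)×100; IC50 is the 50% growth-inhibition concentration. Triplicates, n = 3 independent experiments.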

[2] = system: HT-29; assay: Antiproliferative activity against human HT-29 cells after 72 hrs by MTT assay; assay type: functional, cell-based; settings: HT-29, 72 h; procedure, shortened: as §1
[3] = system: HeLa; assay: Antiproliferative activity against human HeLa cells after 72 hrs by MTT assay; assay type: functional, cell-based; procedure, shortened: as §1
[4] = system: MDCK; assay: Antiproliferative activity against MDCK cells after 72 hrs by MTT assay; assay type: cell-based; settings: Canis lupus familiaris; procedure, shortened: as §1
[5] = system: HepG2; assay: Antiproliferative activity against human HepG2 cells after 72 hrs by MTT assay; assay type: functional, cell-based; settings: HepG2, 72 h; procedure, shortened: as §1
[6] = system: BGC-823; assay: Antiproliferative activity against human BGC823 cells after 72 hrs by MTT assay; assay type: functional, cell-based; settings: BGC-823, 72 h; procedure, shortened: as §1

| IC50 [1] [µM] | IC50 [2] [µM] | IC50 [3] [µM] | IC50 [5] [µM] | IC50 [6] [µM] | Structure (SMILES) | IC50 [4] [µM] |
| --- | --- | --- | --- | --- | --- | --- |
| 3.62 | 3.97 | 4.24 | 6.77 | 3.87 | C=C(C)[C@@H]1CC[C@]2(C(=O)OCc3nc(C)c(C)nc3C)CC[C@]3(C)[C@H](CC[C@@H]4[C@@]5(C)CC[C@H](OC(=O)CN)C(C)(C)[C@@H]5CC[C@]43C)[C@@H]12 | 5.82 |
| 4.18 | 6.66 | 8.39 | 3.64 | 7.05 | C=C(C)[C@@H]1CC[C@]2(C(=O)OCc3nc(C)c(C)nc3C)CC[C@]3(C)[C@H](CC[C@@H]4[C@@]5(C)CC[C@H](OC(=O)[C@@H](N)[C@@H](C)O)C(C)(C)[C@@H]5CC[C@]43C)[C@@H]12 | > 40 |
| 4.39 | 4.35 | 2.74 | 4.03 | 6.21 | C=C(C)[C@@H]1CC[C@]2(C(=O)OCc3nc(C)c(C)nc3C)CC[C@]3(C)[C@H](CC[C@@H]4[C@@]5(C)CC[C@H](OC(=O)[C@@H](N)CO)C(C)(C)[C@@H]5CC[C@]43C)[C@@H]12 | 8.56 |
| > 20 | > 20 | > 20 | > 40 | > 20 | C=C(C)[C@@H]1CC[C@]2(C(=O)OCc3nc(C)c(C)nc3C)CC[C@]3(C)[C@H](CC[C@@H]4[C@@]5(C)CC[C@H](OC(=O)[C@@H](N)CC(C)C)C(C)(C)[C@@H]5CC[C@]43C)[C@@H]12 | > 40 |
| 14.5 | 15.9 | > 20 | 12.7 | > 20 | C=C(C)[C@@H]1CC[C@]2(C(=O)OCc3nc(C)c(C)nc3C)CC[C@]3(C)[C@H](CC[C@@H]4[C@@]5(C)CC[C@H](OC(=O)[C@@H](N)[C@@H](C)CC)C(C)(C)[C@@H]5CC[C@]43C)[C@@H]12 | > 40 |
| 6.33 | 7.74 | 6.62 | > 20 | 6.16 | C=C(C)[C@@H]1CC[C@]2(C(=O)OCc3nc(C)c(C)nc3C)CC[C@]3(C)[C@H](CC[C@@H]4[C@@]5(C)CC[C@H](OC(=O)[C@H](C)N)C(C)(C)[C@@H]5CC[C@]43C)[C@@H]12 | > 40 |
| > 20 | > 20 | > 20 | > 20 | > 20 | C=C(C)[C@@H]1CC[C@]2(C(=O)OCc3nc(C)c(C)nc3C)CC[C@]3(C)[C@H](CC[C@@H]4[C@@]5(C)CC[C@H](OC(=O)[C@H](N)CC(=O)O)C(C)(C)[C@@H]5CC[C@]43C)[C@@H]12 | > 40 |
| 6.9 | > 20 | 8.63 | 5.91 | 7.14 | C=C(C)[C@@H]1CC[C@]2(C(=O)OCc3nc(C)c(C)nc3C)CC[C@]3(C)[C@H](CC[C@@H]4[C@@]5(C)CC[C@H](OC(=O)[C@@H](N)C(C)C)C(C)(C)[C@@H]5CC[C@]43C)[C@@H]12 | > 40 |
| 2.54 | 4.18 | 4.49 | 1.93 | 2.51 | C=C(C)[C@@H]1CC[C@]2(C(=O)OCc3nc(C)c(C)nc3C)CC[C@]3(C)[C@H](CC[C@@H]4[C@@]5(C)CC[C@H](OC(=O)[C@H](C)NC(=O)[C@H](C)N)C(C)(C)[C@@H]5CC[C@]43C)[C@@H]12 | 10.2 |
| 3.05 | 1.1 | 3.96 | 4.5 | 3.97 | C=C(C)[C@@H]1CC[C@]2(C(=O)OCc3nc(C)c(C)nc3C)CC[C@]3(C)[C@H](CC[C@@H]4[C@@]5(C)CC[C@H](OC(=O)CNC)C(C)(C)[C@@H]5CC[C@]43C)[C@@H]12 | 9.08 |

The remaining lines, values behind:

| Structure (SMILES) | IC50 [1] [µM] | IC50 [2] [µM] | IC50 [3] [µM] | IC50 [5] [µM] | IC50 [6] [µM] | IC50 [4] [µM] |
| --- | --- | --- | --- | --- | --- | --- |
| C=C(C)[C@@H]1CC[C@]2(C(=O)OCc3nc(C)c(C)nc3C)CC[C@]3(C)[C@H](CC[C@@H]4[C@@]5(C)CC[C@H](OC(=O)CN(C)C(=O)CN)C(C)(C)[C@@H]5CC[C@]43C)[C@@H]12 | 2.96 | 3.31 | 2.62 | 4.94 | 3.43 | 8.08 |
| C=C(C)[C@@H]1CC[C@]2(C(=O)OCc3nc(C)c(C)nc3C)CC[C@]3(C)[C@H](CC[C@@H]4[C@@]5(C)CC[C@H](OC(=O)CN(C)C(=O)CNC)C(C)(C)[C@@H]5CC[C@]43C)[C@@H]12 | 4.83 | 8.32 | 5.08 | 3.94 | 4.1 | 10.9 |
| C=C(C)[C@@H]1CC[C@]2(C(=O)OCc3nc(C)c(C)nc3C)CC[C@]3(C)[C@H](CC[C@@H]4[C@@]5(C)CC[C@H](OC(=O)CNC(=O)CN)C(C)(C)[C@@H]5CC[C@]43C)[C@@H]12 | 1.95 | 3.19 | 2.4 | 4 | 2.88 | 7.45 |
| C=C(C)[C@@H]1CC[C@]2(C(=O)OCc3nc(C)c(C)nc3C)CC[C@]3(C)[C@H](CC[C@@H]4[C@@]5(C)CC[C@H](OC(=O)CNC(=O)[C@H](C)N)C(C)(C)[C@@H]5CC[C@]43C)[C@@H]12 | 3.25 | 3.67 | 3.19 | 2.27 | 4.99 | 16.2 |
| C=C(C)[C@@H]1CC[C@]2(C(=O)OCc3nc(C)c(C)nc3C)CC[C@]3(C)[C@H](CC[C@@H]4[C@@]5(C)CC[C@H](OC(=O)CNC(=O)CNC)C(C)(C)[C@@H]5CC[C@]43C)[C@@H]12 | 3.02 | 3.37 | 7.38 | 5.27 | 2.07 | 20.6 |
| C=C(C)[C@@H]1CC[C@]2(C(=O)OCc3nc(C)c(C)nc3C)CC[C@]3(C)[C@H](CC[C@@H]4[C@@]5(C)CC[C@H](OC(=O)[C@@H]6CCC(=O)N6)C(C)(C)[C@@H]5CC[C@]43C)[C@@H]12 | 4.11 | 3.78 | 6.59 | 5.86 | 4.7 | 9.24 |
| C=C(C)[C@@H]1CC[C@]2(C(=O)OCc3nc(C)c(C)nc3C)CC[C@]3(C)[C@H](CC[C@@H]4[C@@]5(C)CC[C@H](OC(=O)[C@@H](N)Cc6c[nH]c7ccccc67)C(C)(C)[C@@H]5CC[C@]43C)[C@@H]12 | > 20 | 7.41 | > 20 | > 40 | > 20 | > 40 |
| C=C(C)[C@@H]1CC[C@]2(C(=O)OCc3nc(C)c(C)nc3C)CC[C@]3(C)[C@H](CC[C@@H]4[C@@]5(C)CC[C@H](OC(=O)[C@@H]6CCCN6)C(C)(C)[C@@H]5CC[C@]43C)[C@@H]12 | 3.36 | 2.73 | 6.33 | 4.54 | 3.47 | 10.2 |
| C=C(C)[C@@H]1CC[C@]2(C(=O)OCc3nc(C)c(C)nc3C)CC[C@]3(C)[C@H](CC[C@@H]4[C@@]5(C)CC[C@H](OC(=O)CN(C)C(=O)[C@H](C)N)C(C)(C)[C@@H]5CC[C@]43C)[C@@H]12 | 5.18 | 3.86 | 4.55 | 4.27 | 4.38 | 14.6 |
| C=C(C)[C@@H]1CC[C@]2(C(=O)OCc3nc(C)c(C)nc3C)CC[C@]3(C)[C@H](CC[C@@H]4[C@@]5(C)CC[C@H](OC(=O)CN(C)C(=O)[C@@H]6CCCN6)C(C)(C)[C@@H]5CC[C@]43C)[C@@H]12 | 3.91 | 5.98 | 3.02 | 3.75 | 1.83 | 11.3 |
| C=C(C)[C@@H]1CC[C@]2(C(=O)OCc3nc(C)c(C)nc3C)CC[C@]3(C)[C@H](CC[C@@H]4[C@@]5(C)CC[C@H](O)C(C)(C)[C@@H]5CC[C@]43C)[C@@H]12 | 3.56 | 7.41 | 8 | 5.7 | 6.87 | 18.2 |
| C=C(C)[C@@H]1CC[C@]2(C(=O)OCc3nc(C)c(C)nc3C)CC[C@]3(C)[C@H](CC[C@@H]4[C@@]5(C)CC[C@H](OC(=O)CNC(=O)[C@@H]6CCCN6)C(C)(C)[C@@H]5CC[C@]43C)[C@@H]12 | 2.98 | 4.11 | 2.2 | 3.48 | 0.84 | 6.63 |
| C=C(C)[C@@H]1CC[C@]2(C(=O)OCc3nc(C)c(C)nc3C)CC[C@]3(C)[C@H](CC[C@@H]4[C@@]5(C)CC[C@H](OC(=O)[C@@H](N)Cc6ccccc6)C(C)(C)[C@@H]5CC[C@]43C)[C@@H]12 | > 40 | > 20 | > 40 | > 40 | > 20 | > 40 |
